≈ marks a conversion by molar mass, not a printed value. Calls of active or inactive are those of the source. The calls are words filed in the database; no cut-off is given here.
What was measured:
[1] = tested on: Mycobacterium tuberculosis; experiment: Antimycobacterial activity against cycloserine-resistant Mycobacterium tuberculosis ATCC 35826; assay type: functional
Method in brief: (§1)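 Strain (H37Rv or ATCC single-drug-resistant isolates) grown to late log phase in 7H9 with 0.2% glycerol, 0.05% Tween80, 10% OADC. Cells washed into PBS, passed through 8 μm filter, frozen; CFU titred on 7H11 agar. MABA MIC is the lowest concentration giving ≥90% growth inhibition versus untreated controls.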

[2] = tested on: Mycobacterium tuberculosis; experiment: Antimycobacterial activity against kanamycin-resistant Mycobacterium tuberculosis ATCC 35827; assay type: functional; method in brief: as §1
[3] = tested on: Mycobacterium tuberculosis; experiment: Antimycobacterial activity against streptomycin-resistant Mycobacterium tuberculosis ATCC 35820; assay type: functional; method in brief: as §1
[4] = tested on: Mycobacterium tuberculosis; experiment: Antimycobacterial activity against isoniazid-resistant Mycobacterium tuberculosis ATCC 35822; assay type: functional; method in brief: as §1
[5] = tested on: Mycobacterium tuberculosis; experiment: Antimycobacterial activity against rifampin-resistant Mycobacterium tuberculosis ATCC 35838; assay type: functional; method in brief: as §1
[6] = tested on: Mycobacterium tuberculosis variant bovis BCG; experiment: Antimycobacterial activity against Mycobacterium bovis BCG ATCC 35734 at 100 ug/ml after 8 days by microplate Alamar blue assay; assay type: functional, organism-based
Method in brief: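 MABA in 7H12 (M. abscessus, M. bovis BCG) or 7H9 (others). Pre-dye incubation: M. abscessus 37 °C 3 days; BCG 37 °C 7 days; M. chelonae 30 °C 3 days; M. marinum 30 °C 5 days; M. avium and M. kansasii 37 °C 6 days. Then 20% Tween80 plus Alamar blue added: 4 h (abscessus), 6 days (chelonae), 1 day (others). Tested at 100 μg/mL.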

| SMILES | MIC90 [1] | MIC90 [2] | MIC90 [3] | MIC90 [4] | MIC90 [5] | Activity [6] |
| --- | --- | --- | --- | --- | --- | --- |
| NNC(=O)c1ccncc1 [ISONIAZID] | 0.04 µg/mL (≈ 0.292 µM) | 0.07 µg/mL (≈ 0.51 µM) | 0.03 µg/mL (≈ 0.219 µM) | > 2.19 µg/mL | 0.03 µg/mL (≈ 0.219 µM) | – |
| O=[N+]([O-])c1cn2c(n1)OC[C@@H](OCc1ccc(OC(F)(F)F)cc1)C2 [PRETOMANID] | 0.18 µg/mL (≈ 0.501 µM) | 0.34 µg/mL (≈ 0.946 µM) | 0.17 µg/mL (≈ 0.473 µM) | 0.05 µg/mL (≈ 0.139 µM) | 0.07 µg/mL (≈ 0.195 µM) | – |
| N[C@@H]1CONC1=O [CYCLOSERINE] | > 10.2 µg/mL | 4.9 µg/mL (≈ 48 µM) | 4.9 µg/mL (≈ 48 µM) | 5 µg/mL (≈ 49 µM) | 4.8 µg/mL (≈ 47 µM) | – |
| O=c1cc(-c2ccccc2)c2cc(Cl)ccc2o1 | – | – | – | – | – | inactive |
| CCOC(=O)c1c(-c2ccccc2)c2cc(Cl)ccc2oc1=O | > 100 µg/mL | > 100 µg/mL | 49.5 µg/mL (≈ 151 µM) | 44.7 µg/mL (≈ 136 µM) | 46.6 µg/mL (≈ 142 µM) | inactive |
| NC[C@H]1O[C@H](O[C@H]2[C@H](O)[C@@H](O[C@H]3O[C@H](CO)[C@@H](O)[C@H](N)[C@H]3O)[C@H](N)C[C@@H]2N)[C@H](O)[C@@H](O)[C@@H]1O [KANAMYCIN] | 1.12 µg/mL (≈ 2.31 µM) | > 25 µg/mL | 0.76 µg/mL (≈ 1.57 µM) | 0.72 µg/mL (≈ 1.49 µM) | 0.73 µg/mL (≈ 1.51 µM) | – |
| O=c1cc(-c2ccccc2)c2ccc(Cl)cc2o1 | 47.3 µg/mL (≈ 184 µM) | 47.4 µg/mL (≈ 185 µM) | 46.9 µg/mL (≈ 183 µM) | 76.5 µg/mL (≈ 298 µM) | 45.4 µg/mL (≈ 177 µM) | inactive |
| CN[C@@H]1[C@H](O[C@H]2[C@H](O[C@H]3[C@H](O)[C@@H](O)[C@H](N=C(N)N)[C@@H](O)[C@@H]3N=C(N)N)O[C@@H](C)[C@]2(O)C=O)O[C@@H](CO)[C@H](O)[C@H]1O [STREPTOMYCIN] | 0.53 µg/mL (≈ 0.911 µM) | 1.48 µg/mL (≈ 2.54 µM) | > 9.31 µg/mL | 0.56 µg/mL (≈ 0.963 µM) | 0.47 µg/mL (≈ 0.808 µM) | – |
| CCOC(=O)c1c(-c2ccccc2)c2ccc(Cl)cc2oc1=O | 47.3 µg/mL (≈ 144 µM) | 43.9 µg/mL (≈ 134 µM) | 46.9 µg/mL (≈ 143 µM) | 31.7 µg/mL (≈ 96.4 µM) | 44.7 µg/mL (≈ 136 µM) | inactive |
| CO[C@H]1/C=C/O[C@@]2(C)Oc3c(C)c(O)c4c(O)c(c(/C=N/N5CCN(C)CC5)c(O)c4c3C2=O)NC(=O)/C(C)=C\C=C\[C@H](C)[C@H](O)[C@@H](C)[C@@H](O)[C@@H](C)[C@H](OC(C)=O)[C@@H]1C [RIFAMPIN] | 0.02 µg/mL (≈ 0.0243 µM) | 0.02 µg/mL (≈ 0.0243 µM) | 0.09 µg/mL (≈ 0.109 µM) | 0.04 µg/mL (≈ 0.0486 µM) | > 3.29 µg/mL | – |

— ChEMBL document CHEMBL2429835
